ChEMBL document CHEMBL5058577, “EUbOPEN Chemogenomics Library 2 (Multiplex)” (2022)

System: HEK-293T
Test: Multiplex assay against HEK293T
Assay type: toxicity, cell-based
Conditions: human
Outline: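 Cells were classed with CellPathfinder machine-learning gating, first as Hoechst high-intensity objects or normal cells, then (normal cells) as healthy, pyknosed or fragmented nuclei, and finally (pyknosed cells) as mitotic or apoptotic. Staining of live cells at seeding used Hoechst33342, BioTracker Green Microtubule Cytoskeleton Dye, MitoTracker Red and Annexin V Alexa Fluor 680, with imaging on a CQ1 microscope at 37°C and 5% CO2 after compound addition. Tubulin, mitochondrial-mass and membrane-permeability phenotypes are per cents of healthy-nucleus cells.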

[1] = 12 h, 1 µM, compound concentration 1 uM, replicate 1
[2] = 12 h, 1 µM, compound concentration 1 uM, replicate 2
[3] = 12 h, 10 µM, compound concentration 10 uM, replicate 1
[4] = 12 h, 10 µM, compound concentration 10 uM, replicate 2
[5] = 24 h, 1 µM, compound concentration 1 uM, replicate 1
[6] = 24 h, 1 µM, compound concentration 1 uM, replicate 2
[7] = 24 h, 10 µM, compound concentration 10 uM, replicate 1
[8] = 24 h, 10 µM, compound concentration 10 uM, replicate 2
[9] = 48 h, 1 µM, compound concentration 1 uM, replicate 1
[10] = 48 h, 1 µM, compound concentration 1 uM, replicate 2
[11] = 48 h, 10 µM, compound concentration 10 uM, replicate 1
[12] = 48 h, 10 µM, compound concentration 10 uM, replicate 2

SMILES: Oc1c(CN2CCN(c3ccccn3)CC2)cc(Cl)c2cccnc12
- Population Apoptotic (%) [1]: 30%
- Population Fragmented Nuclei (%) [1]: 6%
- Population Healthy Nuclei (%) [1]: 83%
- Population Hoechst High Intensity Objects (%) [1]: 7%
- Population Membrane Permeable-Phenotype (%) [1]: 0%
- Population Mitochondria Different-Phenotype (%) [1]: 44%
- Population Mitotic Cells (%) [1]: 70%
- Population Normal (%) [1]: 92%
- Population Pyknosed Nuclei (%) [1]: 10%
- Population Tubulin-Different-Phenotype (%) [1]: 34%
- Total Cell Count [1]: 424
- Population Apoptotic (%) [2]: 45%
- Population Fragmented Nuclei (%) [2]: 5%
- Population Healthy Nuclei (%) [2]: 80%
- Population Mitochondria Different-Phenotype (%) [2]: 59%
- Population Mitotic Cells (%) [2]: 54%
- Population Pyknosed Nuclei (%) [2]: 13%
- Population Tubulin-Different-Phenotype (%) [2]: 20%
- Total Cell Count [2]: 354
- Population Apoptotic (%) [3]: 71%
- Population Fragmented Nuclei (%) [3]: 16%
- Population Healthy Nuclei (%) [3]: 64%
- Population Hoechst High Intensity Objects (%) [3]: 11%
- Population Membrane Permeable-Phenotype (%) [3]: 0%
- Population Mitochondria Different-Phenotype (%) [3]: 64%
- Population Mitotic Cells (%) [3]: 28%
- Population Normal (%) [3]: 88%
- Population Pyknosed Nuclei (%) [3]: 18%
- Population Tubulin-Different-Phenotype (%) [3]: 20%
- Total Cell Count [3]: 197
- Population Apoptotic (%) [4]: 73%
- Population Fragmented Nuclei (%) [4]: 18%
- Population Healthy Nuclei (%) [4]: 69%
- Population Hoechst High Intensity Objects (%) [4]: 6%
- Population Mitochondria Different-Phenotype (%) [4]: 70%
- Population Mitotic Cells (%) [4]: 26%
- Population Normal (%) [4]: 93%
- Population Pyknosed Nuclei (%) [4]: 12%
- Population Tubulin-Different-Phenotype (%) [4]: 32%
- Total Cell Count [4]: 327
- Population Apoptotic (%) [5]: 34%
- Population Fragmented Nuclei (%) [5]: 6%
- Population Healthy Nuclei (%) [5]: 84%
- Population Hoechst High Intensity Objects (%) [5]: 3%
- Population Membrane Permeable-Phenotype (%) [5]: 0%
- Population Mitochondria Different-Phenotype (%) [5]: 22%
- Population Mitotic Cells (%) [5]: 65%
- Population Normal (%) [5]: 96%
- Population Pyknosed Nuclei (%) [5]: 9%
- Population Tubulin-Different-Phenotype (%) [5]: 23%
- Total Cell Count [5]: 529
- Population Apoptotic (%) [6]: 33%
- Population Fragmented Nuclei (%) [6]: 7%
- Population Mitochondria Different-Phenotype (%) [6]: 40%
- Population Mitotic Cells (%) [6]: 66%
- Population Pyknosed Nuclei (%) [6]: 8%
- Population Tubulin-Different-Phenotype (%) [6]: 13%
- Total Cell Count [6]: 427
- Population Apoptotic (%) [7]: 93%
- Population Fragmented Nuclei (%) [7]: 18%
- Population Healthy Nuclei (%) [7]: 65%
- Population Hoechst High Intensity Objects (%) [7]: 13%
- Population Membrane Permeable-Phenotype (%) [7]: 1%
- Population Mitochondria Different-Phenotype (%) [7]: 65%
- Population Mitotic Cells (%) [7]: 6%
- Population Normal (%) [7]: 86%
- Population Pyknosed Nuclei (%) [7]: 15%
- Population Tubulin-Different-Phenotype (%) [7]: 19%
- Total Cell Count [7]: 227
- Population Apoptotic (%) [8]: 81%
- Population Fragmented Nuclei (%) [8]: 21%
- Population Healthy Nuclei (%) [8]: 63%
- Population Hoechst High Intensity Objects (%) [8]: 7%
- Population Mitochondria Different-Phenotype (%) [8]: 78%
- Population Mitotic Cells (%) [8]: 18%
- Population Normal (%) [8]: 92%
- Population Tubulin-Different-Phenotype (%) [8]: 34%
- Total Cell Count [8]: 354
- Population Apoptotic (%) [9]: 29%
- Population Fragmented Nuclei (%) [9]: 12%
- Population Healthy Nuclei (%) [9]: 80%
- Population Hoechst High Intensity Objects (%) [9]: 3%
- Population Membrane Permeable-Phenotype (%) [9]: 0%
- Population Mitochondria Different-Phenotype (%) [9]: 22%
- Population Mitotic Cells (%) [9]: 70%
- Population Normal (%) [9]: 96%
- Population Pyknosed Nuclei (%) [9]: 6%
- Population Tubulin-Different-Phenotype (%) [9]: 16%
- Total Cell Count [9]: 689
- Population Apoptotic (%) [10]: 31%
- Population Fragmented Nuclei (%) [10]: 10%
- Population Healthy Nuclei (%) [10]: 83%
- Population Mitochondria Different-Phenotype (%) [10]: 17%
- Population Mitotic Cells (%) [10]: 68%
- Population Pyknosed Nuclei (%) [10]: 5%
- Population Tubulin-Different-Phenotype (%) [10]: 10%
- Total Cell Count [10]: 518
- Population Apoptotic (%) [11]: 83%
- Population Fragmented Nuclei (%) [11]: 23%
- Population Healthy Nuclei (%) [11]: 44%
- Population Hoechst High Intensity Objects (%) [11]: 25%
- Population Membrane Permeable-Phenotype (%) [11]: 0%
- Population Mitochondria Different-Phenotype (%) [11]: 60%
- Population Mitotic Cells (%) [11]: 16%
- Population Normal (%) [11]: 74%
- Population Pyknosed Nuclei (%) [11]: 31%
- Population Tubulin-Different-Phenotype (%) [11]: 30%
- Total Cell Count [11]: 204
- Population Apoptotic (%) [12]: 94%
- Population Fragmented Nuclei (%) [12]: 28%
- Population Healthy Nuclei (%) [12]: 49%
- Population Hoechst High Intensity Objects (%) [12]: 14%
- Population Mitochondria Different-Phenotype (%) [12]: 81%
- Population Mitotic Cells (%) [12]: 5%
- Population Normal (%) [12]: 85%
- Population Pyknosed Nuclei (%) [12]: 22%
- Population Tubulin-Different-Phenotype (%) [12]: 42%
- Total Cell Count [12]: 295
